Laboratory results: PMC5161045 (Journal of Antimicrobial Chemotherapy, 2016)
In brackets after ≈: the same amount, converted by molar mass. Ends that are not written are not given here.

Assays:
[1] = system: S. aureus DA28823 (WT); test: MIC of antibiotics by Etest; assay type: cell-based; settings: Staphylococcus aureus
Outline: (§1)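 Strains were grown overnight with shaking at 37°C in Mueller–Hinton II broth and diluted to ∼10⁸ cfu/mL in the same broth. They were swabbed onto Mueller–Hinton II agar, an antibiotic Etest strip was applied, and plates were incubated at 37°C for 18–20 h. MIC is the lowest concentration with no visible growth, taken as the consensus of ≥2 independent determinations. Increases over WT were graded 2–5-fold or >5-fold, and EUCAST v5.0 breakpoints were used.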

[2] = system: S. aureus DA30560 (cycled with no peptide); test: MIC of antibiotics by Etest; assay type: cell-based; settings: Staphylococcus aureus
Outline: as §1

[3] = system: S. aureus DA29677 (cycled with LL-37); test: MIC of antibiotics by Etest; assay type: cell-based; settings: Staphylococcus aureus
Outline: as §1

[4] = system: S. aureus DA29680 (cycled with LL-37); test: MIC of antibiotics by Etest; assay type: cell-based; settings: Staphylococcus aureus
Outline: as §1

[5] = system: S. aureus DA30557 (cycled with WGH); test: MIC of antibiotics by Etest; assay type: cell-based, Staphylococcus aureus; settings: for MIC: Staphylococcus aureus
Outline: as §1

[6] = system: S. aureus DA30559 (cycled with WGH); test: MIC of antibiotics by Etest; assay type: cell-based; settings: Staphylococcus aureus
Outline: as §1

[7] = system: S. aureus DA36424 (cycled with LL-37 and WGH); test: MIC of antibiotics by Etest; assay type: cell-based; settings: Staphylococcus aureus
Outline: as §1

[8] = system: S. aureus DA35920 (cycled with PR-39); test: MIC of antibiotics by Etest; assay type: cell-based; settings: Staphylococcus aureus
Outline: as §1

[9] = system: S. aureus DA37296 (cycled with PR-39); test: MIC of antibiotics by Etest; assay type: cell-based; settings: Staphylococcus aureus
Outline: as §1

[10] = system: seven AMP-resistant S. aureus mutants; test: MIC of antibiotics by Etest, summary over mutants; assay type: cell-based, Staphylococcus aureus; settings: Mueller–Hinton medium; for number of AMP-resistant mutants with reduced/diminished susceptibility: of seven mutants
Outline: as §1

[11] = system: S. aureus DA36424; test: Bacterial cell survival assay with human defensins; assay type: cell-based, Staphylococcus aureus; settings: strain DA36424; 10 μM peptide, NaPB pH 7.4, exponential phase cells, 37°C, 2 h
[12] = system: S. aureus DA29677; test: Bacterial cell survival assay with human defensins; assay type: cell-based, Staphylococcus aureus; settings: strain DA29677, NaPB pH 7.4, exponential phase cells, 37°C, 2 h
Outline: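 Exponential-phase cells: overnight TSB culture diluted 1:100 in pre-warmed TSB, shaken 2 h at 37°C, washed once and resuspended in 10 mM sodium phosphate pH 7.4. Diluted to 0.69−4.7 × 10⁴ cfu/mL and exposed to hBD3 at 1 μM or other β-defensins at 10 μM, shaking in a sealed humidified container at 37°C for 2 h. Cells were plated on TSA for cfu. % survival = cfu with peptide/cfu without peptide × 100. Detection limit 1% survival. Mean ± SEM of ≥3 independent determinations.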

[13] = Solubility limit in MIEM; assay type: physicochemical; settings: in MIEM (mammalian ionic environment medium, without NaCl, pH 7.4)

## CC(=O)NC[C@H]1CN(c2ccc(N3CCOCC3)c(F)c2)C(=O)O1 [LZD, linezolid]
[1]
  MIC: 2 µg/mL
[2]
  MIC: 2 µg/mL
[3]
  MIC: 1.5 µg/mL
[4]
  MIC: 1.5 µg/mL
[5]
  MIC: 2 µg/mL
[6]
  MIC: 1 µg/mL
[7]
  MIC: 2 µg/mL
[8]
  MIC: 1 µg/mL
[9]
  MIC: 2 µg/mL

## CCO/N=C(\C(=O)N[C@@H]1C(=O)N2C(C(=O)[O-])=C(Sc3nc(-c4cc[n+](C)cc4)cs3)CS[C@H]12)c1nsc(N)n1 [CFT, ceftaroline]
[1]
  MIC: 0.25 µg/mL
[2]
  MIC: 0.25 µg/mL
[3]
  MIC: 0.19 µg/mL
[4]
  MIC: 0.25 µg/mL
[5]
  MIC: 0.38 µg/mL
[6]
  MIC: 0.38 µg/mL
[7]
  MIC: 0.38 µg/mL
[8]
  MIC: 0.19 µg/mL
[9]
  MIC: 0.25 µg/mL

## CNC(C)C1CCC(N)C(OC2C(N)CC(N)C(OC3OCC(C)(O)C(NC)C3O)C2O)O1 (centres unmarked) [GEN, gentamicin]
[1]
  MIC: 0.125 µg/mL
[2]
  MIC: 0.125 µg/mL
[3]
  MIC: 0.094 µg/mL
[4]
  MIC: 0.094 µg/mL
[5]
  MIC: 1 µg/mL
[5]; strain DA30557 (passaged with WGH), relative to WT, Etest
  increase in MIC: 8 fold
[6]
  MIC: 0.38 µg/mL
[7]
  MIC: 0.19 µg/mL
[8]
  MIC: 0.25 µg/mL
[9]
  MIC: 0.5 µg/mL
[10]
  number of AMP-resistant mutants with reduced/diminished susceptibility: Four of seven

## CN(C)[C@@H]1C(O)=C(C(N)=O)C(=O)[C@@]2(O)C(O)=C3C(=O)c4c(O)cccc4[C@@](C)(O)[C@H]3C[C@@H]12 [TET, tetracycline]
[1]
  MIC: 0.094 µg/mL
[2]
  MIC: 0.094 µg/mL
[3]
  MIC: 0.19 µg/mL
[4]
  MIC: 0.25 µg/mL
[5]
  MIC: 0.25 µg/mL
[6]
  MIC: 0.19 µg/mL
[7]
  MIC: 0.25 µg/mL
[8]
  MIC: 0.125 µg/mL
[9]
  MIC: 0.19 µg/mL
[10]
  number of AMP-resistant mutants with reduced/diminished susceptibility: six of seven

## CN[C@H](CC(C)C)C(=O)N[C@H]1C(=O)N[C@@H](CC(N)=O)C(=O)N[C@H]2C(=O)N[C@H]3C(=O)N[C@H](C(=O)N[C@H](C(=O)O)c4cc(O)cc(O)c4-c4cc3ccc4O)[C@H](O)c3ccc(c(Cl)c3)Oc3cc2cc(c3O[C@@H]2O[C@H](CO)[C@@H](O)[C@H](O)[C@H]2O[C@H]2C[C@](C)(N)[C@H](O)[C@H](C)O2)Oc2ccc(cc2Cl)[C@H]1O [VAN, vancomycin]
[1]
  MIC: 1.5 µg/mL
[2]
  MIC: 1.5 µg/mL
[3]
  MIC: 2 µg/mL
[4]
  MIC: 2 µg/mL
[5]
  MIC: 2 µg/mL
[6]
  MIC: 1.5 µg/mL
[7]
  MIC: 2 µg/mL
[8]
  MIC: 2 µg/mL
[9]
  MIC: 2 µg/mL
[10]
  susceptibility of all seven AMP-resistant mutants relative to WT (in words): little to no change in susceptibility

## AFTCHCRRSCYSTEYSYGTCTVMGINHRFCCL (bicyclic or more) [HNP6]
[11]
  bacterial survival after defensin exposure, relative to WT (in words): significantly reduced survival

## O=C(N[C@H](CO)[C@H](O)c1ccc([N+](=O)[O-])cc1)C(Cl)Cl [CHL, chloramphenicol]
[1]
  MIC: 4 µg/mL
[2]
  MIC: 4 µg/mL
[3]
  MIC: 6 µg/mL
[4]
  MIC: 4 µg/mL
[5]
  MIC: 4 µg/mL
[6]
  MIC: 4 µg/mL
[7]
  MIC: 4 µg/mL
[8]
  MIC: 3 µg/mL
[9]
  MIC: 6 µg/mL

## CO[C@H]1/C=C/O[C@@]2(C)Oc3c(C)c(O)c4c(O)c(c(/C=N/N5CCN(C)CC5)c(O)c4c3C2=O)NC(=O)/C(C)=C\C=C\[C@H](C)[C@H](O)[C@@H](C)[C@@H](O)[C@@H](C)[C@H](OC(C)=O)[C@@H]1C [RIF, rifampicin]
[1]
  MIC: 0.012 µg/mL
[2]
  MIC: 0.012 µg/mL
[3]
  MIC: 0.008 µg/mL
[4]
  MIC: 0.012 µg/mL
[5]
  MIC: 0.012 µg/mL
[6]
  MIC: 0.016 µg/mL
[7]
  MIC: 0.012 µg/mL
[8]
  MIC: 0.016 µg/mL
[9]
  MIC: 0.008 µg/mL

## GIINTLQKYYCRVRGGRCAVLSCLPKEEQIGKCSTRGRKCCRRKK (also: bicyclic or more (positions not given here)) [hBD3]
[12]; 1 μM peptide
  resistance to human β-defensin, relative to WT (in words): increased resistance

## DHYNCVSSGGQCLYSACPIFTKIQGTCYRGKAKCCK (also: bicyclic or more (positions not given here)) [hBD1]
[12]; 10 μM peptide
  resistance to human β-defensin, relative to WT (in words): increased resistance

## CCC[C@@H]1C[C@@H](C(=O)N[C@@H]([C@H]2O[C@H](SC)[C@H](O)[C@@H](O)[C@H]2O)[C@H](C)Cl)N(C)C1 [CLI, clindamycin]
[1]
  MIC: 0.094 µg/mL
[2]
  MIC: 0.094 µg/mL
[3]
  MIC: 0.047 µg/mL
[4]
  MIC: 0.094 µg/mL
[5]
  MIC: 0.064 µg/mL
[6]
  MIC: 0.064 µg/mL
[7]
  MIC: 0.125 µg/mL
[8]
  MIC: 0.094 µg/mL
[9]
  MIC: 0.125 µg/mL

## polymyxin B [PMB]
[10]
  number of AMP-resistant mutants with reduced/diminished susceptibility: three of seven

## GIGDPVTCLKSGAICHPVFCPRRYKQIGTCGLPGTKCCKKP (also: bicyclic or more (positions not given here)) [hBD2]
[12]; 10 μM peptide
  resistance to human β-defensin, relative to WT (in words): increased resistance

## C[C@H]1c2cccc(O)c2C(=O)C2=C(O)[C@]3(O)C(=O)C(C(N)=O)=C(O)[C@@H](N(C)C)[C@@H]3[C@@H](O)[C@@H]21 [DOX, doxycycline]
[3]
  MIC: 0.125 µg/mL
[4]
  MIC: 0.094 µg/mL
[5]
  MIC: 0.094 µg/mL
[6]
  MIC: 0.125 µg/mL
[7]
  MIC: 0.25 µg/mL
[8]
  MIC: 0.094 µg/mL
[9]
  MIC: 0.125 µg/mL

## teicoplanin [TEC]
[10]
  susceptibility of all seven AMP-resistant mutants relative to WT (in words): diminished susceptibility

## CC[C@H](C)[C@H](NC(=O)[C@H](CCCCN)NC(=O)[C@H](CCC(=O)O)NC(=O)[C@H](CCCCN)NC(=O)[C@H](CO)NC(=O)[C@H](CCCCN)NC(=O)[C@H](CCCNC(=N)N)NC(=O)[C@H](Cc1ccccc1)NC(=O)[C@H](Cc1ccccc1)NC(=O)[C@H](CC(=O)O)NC(=O)CNC(=O)[C@H](CC(C)C)NC(=O)[C@@H](N)CC(C)C)C(=O)NCC(=O)N[C@@H](CCCCN)C(=O)N[C@@H](CCC(=O)O)C(=O)N[C@@H](Cc1ccccc1)C(=O)N[C@@H](CCCCN)C(=O)N[C@@H](CCCNC(=N)N)C(=O)N[C@H](C(=O)N[C@H](C(=O)N[C@@H](CCC(N)=O)C(=O)N[C@@H](CCCNC(=N)N)C(=O)N[C@H](C(=O)N[C@@H](CCCCN)C(=O)N[C@@H](CC(=O)O)C(=O)N[C@@H](Cc1ccccc1)C(=O)N[C@@H](CC(C)C)C(=O)N[C@@H](CCCNC(=N)N)C(=O)N[C@@H](CC(N)=O)C(=O)N[C@@H](CC(C)C)C(=O)N[C@H](C(=O)N1CCC[C@H]1C(=O)N[C@@H](CCCNC(=N)N)C(=O)N[C@H](C(=O)N[C@@H](CCC(=O)O)C(=O)N[C@@H](CO)C(=O)O)[C@@H](C)O)C(C)C)[C@@H](C)CC)C(C)C)[C@@H](C)CC [LL-37]
[13]
  solubility limit: ~550 µg/mL (≈ 122 µM)

## CN(C)c1cc(NC(=O)CNC(C)(C)C)c(O)c2c1C[C@H]1C[C@H]3[C@H](N(C)C)C(O)=C(C(N)=O)C(=O)[C@@]3(O)C(O)=C1C2=O [TGC, tigecycline]
[1]
  MIC: 0.094 µg/mL
[2]
  MIC: 0.094 µg/mL
[3]
  MIC: 0.094 µg/mL
[4]
  MIC: 0.19 µg/mL
[5]
  MIC: 0.094 µg/mL
[6]
  MIC: 0.094 µg/mL
[7]
  MIC: 0.19 µg/mL
[8]
  MIC: 0.125 µg/mL
[9]
  MIC: 0.125 µg/mL
[10]
  number of AMP-resistant mutants with reduced/diminished susceptibility: two of seven

## CC[C@H]1OC(=O)[C@H](C)[C@@H](O[C@H]2C[C@@](C)(OC)[C@@H](O)[C@H](C)O2)[C@H](C)[C@@H](O[C@@H]2O[C@H](C)C[C@H](N(C)C)[C@H]2O)[C@](C)(O)C[C@@H](C)C(=O)[C@H](C)[C@@H](O)[C@]1(C)O [ERY, erythromycin]
[1]
  MIC: 0.19 µg/mL
[2]
  MIC: 0.19 µg/mL
[3]
  MIC: 0.19 µg/mL
[4]
  MIC: 0.19 µg/mL
[5]
  MIC: 0.125 µg/mL
[6]
  MIC: 0.125 µg/mL
[7]
  MIC: 0.25 µg/mL
[8]
  MIC: 0.38 µg/mL
[9]
  MIC: 0.38 µg/mL
[10]
  number of AMP-resistant mutants with reduced/diminished susceptibility: two of seven
